Assay results as given in ChEMBL document CHEMBL1122854, “Novel bis[1,6-dihydro-6,6-dimethyl-1,3,5-triazine-2,4-diamines] as antitrypanosomal agents” (1985).
Where “and” joins values, the source holds several entries; their conditions need not be identical. Equal entries are not always repeated.

What was measured:
[1] = system: Trypanosoma brucei rhodesiense; experiment: Antitrypanosomal activity against Trypanosoma rhodesiense infections in mice, 424 mg/kg administered subcutaneously; format: functional; settings: route subcutaneous
In short: (§1)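 IUR/HA Swiss mice (six weeks old, 30-32 g) infected i.p. with Wellcome CT strain T. rhodesiense. A single subcutaneous dose in peanut oil was given about 2 h after inoculation, with five mice per dose level. Positive control was stilbamidine or 2-hydroxystilbamidine isethionate at 40 mg/kg. Deaths before day 4 were scored toxic, and 30-day survivors cured.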

Mus musculus [2] = experiment: Antitrypanosomal activity was evaluated against Trypanosoma rhodesiense infections in mice, at dose 13 mg/kg, administered subcutaneously;Toxic; format: functional; settings: route subcutaneous; in short: as §1
[3] = system: Trypanosoma brucei rhodesiense; experiment: Antitrypanosomal activity was evaluated against Trypanosoma rhodesiense infections in mice, at dose 26 mg/kg, administered subcutaneously; format: functional; settings: route subcutaneous; in short: as §1
[4] = system: Trypanosoma brucei rhodesiense; experiment: Antitrypanosomal activity was evaluated against Trypanosoma rhodesiense infections in mice, at dose 106 mg/kg, administered subcutaneously; format: functional; settings: route subcutaneous; in short: as §1
[5] = system: Trypanosoma brucei rhodesiense; experiment: Antitrypanosomal activity was evaluated against Trypanosoma rhodesiense infections in mice, at dose 1.6 mg/kg, administered subcutaneously; format: functional; settings: route subcutaneous
In short: (§2)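 Six-week-old IUR/HA Swiss mice (30-32 g), 5 per dose, infected ip with 0.5 mL of a 1:50 000 dilution of heparinized heart blood from donor mice infected 3 days before (Wellcome CT strain). Single sc dose in peanut oil about 2 h post-inoculation. Deaths before day 4 counted toxic. ΔMST versus untreated controls; survivors at 30 days counted cured.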

[6] = system: Trypanosoma brucei rhodesiense; experiment: Antitrypanosomal activity against Trypanosoma rhodesiense infections in mice, 3.3 mg/kg administered subcutaneously; format: functional; settings: route subcutaneous; in short: as §2
[7] = system: Trypanosoma brucei rhodesiense; experiment: Antitrypanosomal activity against Trypanosoma rhodesiense infections in mice, 6.6 mg/kg administered subcutaneously; format: functional; settings: route subcutaneous; in short: as §2
Mus musculus [8] = experiment: Antitrypanosomal activity was evaluated against Trypanosoma rhodesiense infections in mice, at dose 0.8mg/kg, administered subcutaneously
Mus musculus [9] = experiment: Antitrypanosomal activity was evaluated against Trypanosoma rhodesiense infections in mice, at dose 212 mg/kg, administered subcutaneously; Cures; format: functional; settings: route subcutaneous; in short: as §1
Mus musculus [10] = experiment: (§3) Antitrypanosomal activity was evaluated against Trypanosoma rhodesiense infections in mice, at dose 26 mg/kg, administered orally; Cures; format: functional
In short: (§4)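 Oral dosing of IUR/HA Swiss mice (six weeks old, 30-32 g) infected i.p. with Wellcome CT strain T. rhodesiense, with five mice per dose level. Survival was followed for 30 days. Deaths before day 4 were counted as toxic and 30-day survivors as cured. ΔMST is the difference in mean survival time between treated and control mice.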

Mus musculus [11] = experiment: Antitrypanosomal activity was evaluated against Trypanosoma rhodesiense infections in mice, at dose 106 mg/kg, administered orally; Cures; format: functional; in short: as §4
Mus musculus [12] = experiment: Antitrypanosomal activity was evaluated against Trypanosoma rhodesiense infections in mice, at dose 424 mg/kg, administered orally; Cures; format: functional; in short: as §4
Mus musculus [13] = experiment: (§5) Antitrypanosomal activity was evaluated against Trypanosoma rhodesiense infections in mice, at dose 424 mg/kg, administered orally; format: functional; settings: route oral, 424 mg/kg; in short: as §4
Mus musculus [14] = experiment: Antitrypanosomal activity was evaluated against Trypanosoma rhodesiense infections in mice, at dose 106 mg/kg, administered orally; format: functional; settings: route oral
[15] = system: Trypanosoma brucei rhodesiense; experiment: Antitrypanosomal activity was evaluated against Trypanosoma rhodesiense infections in mice, at dose 212 mg/kg, administered subcutaneously; format: functional; settings: route subcutaneous; in short: as §2
Mus musculus [16] = experiment: Antitrypanosomal activity was evaluated against Trypanosoma rhodesiense infections in mice, at dose 26 mg/kg, administered orally; format: functional; settings: route oral
Mus musculus [17] = experiment: as §3; format: functional; remark: listed apart in the source
Mus musculus [18] = experiment: as §5; format: functional; settings: route oral
Mus musculus [19] = experiment: Antitrypanosomal activity was evaluated against Trypanosoma rhodesiense infections in mice, at dose 13 mg/kg, administered subcutaneously; format: functional; settings: route subcutaneous; in short: as §2

Row | Compound | Toxic [1] | Toxic (Mus musculus [2]) | Toxic [3] | Toxic [4] | Delta MST [5] [days] | Delta MST [6] [days] | Delta MST [7] [days] | Delta MST (Mus musculus [8]) [days] | Cures (Mus musculus [9]) | Cures (Mus musculus [10]) | Cures (Mus musculus [11]) | Cures (Mus musculus [12]) | Toxic (Mus musculus [13]) | Delta MST (Mus musculus [14]) [days] | Delta MST [15] [days] | Delta MST (Mus musculus [16]) [days] | Delta MST (Mus musculus [17]) [days] | Delta MST (Mus musculus [18]) [days] | Delta MST (Mus musculus [19]) [days]
1 | CC1(C)N=C(N)N=C(N)N1c1cccc(NC(=O)Nc2cccc(N3C(N)=NC(N)=NC3(C)C)c2)c1.Cl.Cl | 5 | 3 | 5 | 5 | 0 | 0 | 0 | 0.2 | – | – | – | – | – | – | – | – | – | – | –
2 | CC1(C)N=C(N)N=C(N)N1c1ccc(/N=N/c2ccc(N3C(N)=NC(N)=NC3(C)C)cc2)cc1.Cl.Cl | – | – | – | – | 0 | 0.2 | 1 | – | 4 | 4 and 5 | 4 and 5 | 4 | 2 and 1 | 5.9 | 0.9 | 1 | 1.9 | 0.1 | 1.6
